In ChEMBL document CHEMBL3861962 (Eur J Med Chem, 2016):
Blank lines part the entries; values can stand above or below the compound they belong to.

How the values were obtained:
[1] = Retention time of the compound; assay type: physicochemical
[2] = Drug level in human liver microsomes treated with bosentan at 5 uM in presence of NADPH after 30 mins by LC-MS/MS analysis; assay type: ADME; settings: 0.5 h
How it was run: (§1)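 Substrate at 5 μM final in 100 mM potassium phosphate, pH 7.4, incubated with human liver microsomes or baculovirus-expressed recombinant CYP3A4, 2D6 or 2C9. Reaction started with 1 mM NADPH and run 0, 15 and 30 min at 37 °C. Stopped with ice-cold acetonitrile containing labetalol internal standard, then centrifuged. Supernatant analysed by LC-MS/MS on a C18 column at 40 °C. Blank was enzyme without substrate.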

Cytochrome P450 3A4 [3] = biological target: T1, Cytochrome P450 3A4 (Homo sapiens, UniProt P08684); experiment: Drug level assessed as human recombinant CYP3A4-mediated compound formation treated with bosentan at 5 uM in presence of NADPH after 30 mins by LC-MS/MS analysis; assay type: ADME; settings: recombinant enzyme, 0.5 h; how it was run: as §1
T1 sequence (P08684 whole entry): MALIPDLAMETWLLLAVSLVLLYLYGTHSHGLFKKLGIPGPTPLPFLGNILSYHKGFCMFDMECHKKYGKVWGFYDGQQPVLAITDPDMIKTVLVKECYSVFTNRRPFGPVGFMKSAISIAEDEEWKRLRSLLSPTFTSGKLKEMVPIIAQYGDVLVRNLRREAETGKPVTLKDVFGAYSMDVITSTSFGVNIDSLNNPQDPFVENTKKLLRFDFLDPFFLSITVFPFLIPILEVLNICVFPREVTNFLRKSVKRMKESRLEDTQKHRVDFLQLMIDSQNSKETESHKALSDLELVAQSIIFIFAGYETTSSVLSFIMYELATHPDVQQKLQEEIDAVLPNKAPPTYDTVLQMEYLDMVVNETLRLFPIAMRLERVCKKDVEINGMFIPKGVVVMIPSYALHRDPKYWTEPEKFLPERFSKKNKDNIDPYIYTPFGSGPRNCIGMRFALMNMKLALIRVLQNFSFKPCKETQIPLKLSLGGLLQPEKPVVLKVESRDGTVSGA

[4] = Drug level in human liver microsomes treated with 4-(1,1,1,3,3,3-Hexafluoro-2-methoxypropan-2-yl)-N-(6-(2-hydroxyethoxy)-5-(2-methoxyphenoxy)-2,2'-bipyrimidin-4-yl)benzenesulfonamide at 5 uM in presence of NADPH after 30 mins by LC-MS/MS analysis; assay type: ADME; settings: 0.5 h; how it was run: as §1
Cytochrome P450 3A4 [5] = biological target: T1, Cytochrome P450 3A4; experiment: Drug level assessed as human recombinant CYP3A4-mediated compound formation treated with 4-(1,1,1,3,3,3-Hexafluoro-2-methoxypropan-2-yl)-N-(6-(2-hydroxyethoxy)-5-(2-methoxyphenoxy)-2,2'-bipyrimidin-4-yl)benzenesulfonamide at 5 uM in presence of NADPH after 30 mins by LC-MS/MS analysis; assay type: ADME; settings: recombinant enzyme, 0.5 h; how it was run: as §1
[6] = biological target: T2, Endothelin receptor type B (Homo sapiens) (UniProt P24530); experiment: Antagonist activity at human recombinant ETB expressed in CHOK1 cells assessed as inhibition of endothelin-1-mediated Ca2+ mobilization at 1 nM by fluorimetric method relative to control; assay type: functional, cell-based; settings: CHO-K1
T2 sequence (whole entry): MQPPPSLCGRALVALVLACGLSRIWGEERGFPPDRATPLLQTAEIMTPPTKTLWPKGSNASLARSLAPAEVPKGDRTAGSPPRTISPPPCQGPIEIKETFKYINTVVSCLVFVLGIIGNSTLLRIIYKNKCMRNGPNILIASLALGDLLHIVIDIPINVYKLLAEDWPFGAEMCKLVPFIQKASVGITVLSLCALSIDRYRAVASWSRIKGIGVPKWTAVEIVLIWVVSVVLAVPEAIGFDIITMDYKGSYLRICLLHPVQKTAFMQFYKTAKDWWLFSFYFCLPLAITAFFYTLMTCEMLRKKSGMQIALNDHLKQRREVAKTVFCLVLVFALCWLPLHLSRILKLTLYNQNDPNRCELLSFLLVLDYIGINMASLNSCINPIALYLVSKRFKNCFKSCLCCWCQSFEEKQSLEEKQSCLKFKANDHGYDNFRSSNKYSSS
How it was run: (§2)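 ETB functional assay run by Cerep in human recombinant CHO-k1 cells at 22 °C with fluorimetric read-out. Test solutions were 1, 10, 100 and 1000 nM. Agonist response is given as % of the control response to 100 nM endothelin-1. For antagonist mode, inhibition is given as % of the control endothelin-1 agonist response, with BQ-788 as reference antagonist.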

[7] = biological target: T2, Endothelin receptor type B (Homo sapiens); experiment: Agonist activity at human recombinant ETB receptor expressed in CHOK1 cells assessed as induction of Ca2+ mobilization at 1 nM by fluorimetric method relative to control; assay type: functional, cell-based; settings: CHO-K1; how it was run: as §2
[8] = biological target: T2, Endothelin receptor type B (Homo sapiens); experiment: Antagonist activity at human recombinant ETB expressed in CHOK1 cells assessed as inhibition of endothelin-1-mediated Ca2+ mobilization at 10 nM by fluorimetric method relative to control; assay type: functional, cell-based; settings: CHO-K1; how it was run: as §2
Cytochrome P450 3A4 [9] = biological target: T1, Cytochrome P450 3A4; experiment: Drug metabolism assessed as human recombinant CYP3A4-mediated formation of 4-(1,1,1,3,3,3-hexafluoro-2-hydroxypropan-2-yl)-N-(6-(2-hydroxyethoxy)-5-(2-hydroxyphenoxy)-2,2'-bipyrimidin-4-yl)benzenesulfonamide at 5 uM in presence of NADPH after 30 mins by LC-MS/MS analysis; assay type: ADME; settings: recombinant enzyme, 0.5 h; how it was run: as §1
[10] = biological target: T3, Endothelin-1 receptor (Homo sapiens) (UniProt P25101); experiment: Antagonist activity at ETA receptor in human SKNMC cells assessed as inhibition of endothelin-1-mediated Ca2+ mobilization at 1 nM by fluorimetric method relative to control; assay type: functional, cell-based; settings: SK-N-MC
T3 sequence (whole entry): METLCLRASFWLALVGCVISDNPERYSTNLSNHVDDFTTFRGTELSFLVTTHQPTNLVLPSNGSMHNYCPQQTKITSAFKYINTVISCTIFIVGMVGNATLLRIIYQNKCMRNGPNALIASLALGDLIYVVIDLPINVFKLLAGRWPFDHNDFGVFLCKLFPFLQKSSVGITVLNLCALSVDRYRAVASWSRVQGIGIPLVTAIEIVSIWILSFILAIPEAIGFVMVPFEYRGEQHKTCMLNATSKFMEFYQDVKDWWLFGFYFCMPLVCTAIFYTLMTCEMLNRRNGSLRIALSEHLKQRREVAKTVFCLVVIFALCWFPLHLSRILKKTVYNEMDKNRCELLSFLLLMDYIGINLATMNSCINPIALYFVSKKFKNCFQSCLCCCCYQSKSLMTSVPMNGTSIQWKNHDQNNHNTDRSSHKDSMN
How it was run: as §2, with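 “ETA” for “ETB”, “neuroblastoma SK-N-MC” for “recombinant CHO-k1”, “BQ-123” for “BQ-788”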

Cytochrome P450 2C9 = Cytochrome P450 2C9 (Homo sapiens, UniProt P11712); experiment: Drug metabolism assessed as human recombinant CYP2C9-mediated metabolite formation by measuring parent compound remaining at 5 uM in presence of NADPH after 30 mins by LC-MS/MS analysis; assay type: ADME; settings: recombinant enzyme, 0.5 h; how it was run: as §1
Chain of Cytochrome P450 2C9 (P11712 whole entry): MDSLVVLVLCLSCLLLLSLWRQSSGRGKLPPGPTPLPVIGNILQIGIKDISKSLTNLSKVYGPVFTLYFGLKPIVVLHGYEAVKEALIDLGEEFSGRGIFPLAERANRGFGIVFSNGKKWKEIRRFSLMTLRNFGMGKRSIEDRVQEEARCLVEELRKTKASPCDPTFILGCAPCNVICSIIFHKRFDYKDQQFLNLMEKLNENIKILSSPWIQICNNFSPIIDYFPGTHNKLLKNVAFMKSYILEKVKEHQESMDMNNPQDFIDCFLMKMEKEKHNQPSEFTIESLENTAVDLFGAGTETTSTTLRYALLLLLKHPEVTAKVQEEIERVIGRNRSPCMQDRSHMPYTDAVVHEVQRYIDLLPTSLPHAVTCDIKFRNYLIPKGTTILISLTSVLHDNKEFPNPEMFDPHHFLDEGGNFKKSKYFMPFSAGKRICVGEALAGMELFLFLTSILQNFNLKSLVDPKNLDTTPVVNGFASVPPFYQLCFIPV

[11] = biological target: T3, Endothelin-1 receptor (Homo sapiens); experiment: Agonist activity at ETA receptor in human SKNMC cells assessed as induction of Ca2+ mobilization at 100 nM by fluorimetric method relative to control; assay type: functional, cell-based; settings: SK-N-MC
How it was run: as §2, with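 “ETA” for “ETB”, “neuroblastoma SK-N-MC” for “recombinant CHO-k1”, “BQ-123” for “BQ-788”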

[12] = biological target: T2, Endothelin receptor type B (Homo sapiens); experiment: Agonist activity at human recombinant ETB receptor expressed in CHOK1 cells assessed as induction of Ca2+ mobilization at 10 nM by fluorimetric method relative to control; assay type: functional, cell-based; settings: CHO-K1; how it was run: as §2
Cytochrome P450 2D6 = Cytochrome P450 2D6 (Homo sapiens, UniProt P10635); experiment: Drug metabolism assessed as human recombinant CYP2D6-mediated metabolite formation by measuring parent compound remaining at 5 uM in presence of NADPH after 30 mins by LC-MS/MS analysis; assay type: ADME; settings: recombinant enzyme, 0.5 h; how it was run: as §1
Chain of Cytochrome P450 2D6 (P10635 whole entry): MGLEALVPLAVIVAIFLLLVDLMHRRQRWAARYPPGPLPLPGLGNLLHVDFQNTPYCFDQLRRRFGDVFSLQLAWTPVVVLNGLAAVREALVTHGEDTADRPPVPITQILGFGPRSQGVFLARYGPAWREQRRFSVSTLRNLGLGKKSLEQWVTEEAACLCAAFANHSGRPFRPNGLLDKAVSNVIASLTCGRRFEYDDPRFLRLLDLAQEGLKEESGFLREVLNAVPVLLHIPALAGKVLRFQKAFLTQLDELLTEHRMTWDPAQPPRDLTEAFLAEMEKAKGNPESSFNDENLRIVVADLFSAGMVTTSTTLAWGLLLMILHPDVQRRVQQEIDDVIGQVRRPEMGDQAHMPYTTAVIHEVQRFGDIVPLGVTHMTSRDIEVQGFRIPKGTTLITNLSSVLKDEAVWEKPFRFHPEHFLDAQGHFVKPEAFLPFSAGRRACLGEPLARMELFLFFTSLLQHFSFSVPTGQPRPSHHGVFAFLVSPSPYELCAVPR

[13] = biological target: T3, Endothelin-1 receptor (Homo sapiens); experiment: Agonist activity at ETA receptor in human SKNMC cells assessed as induction of Ca2+ mobilization at 10 nM by fluorimetric method relative to control; assay type: functional, cell-based; settings: SK-N-MC
How it was run: as §2, with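 “ETA” for “ETB”, “neuroblastoma SK-N-MC” for “recombinant CHO-k1”, “BQ-123” for “BQ-788”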

[14] = biological target: T3, Endothelin-1 receptor (Homo sapiens); experiment: Agonist activity at ETA receptor in human SKNMC cells assessed as induction of Ca2+ mobilization at 1 nM by fluorimetric method relative to control; assay type: functional, cell-based; settings: SK-N-MC
How it was run: as §2, with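 “ETA” for “ETB”, “neuroblastoma SK-N-MC” for “recombinant CHO-k1”, “BQ-123” for “BQ-788”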

[15] = biological target: T2, Endothelin receptor type B (Homo sapiens); experiment: Antagonist activity at human recombinant ETB expressed in CHOK1 cells assessed as inhibition of endothelin-1-mediated Ca2+ mobilization at 100 nM by fluorimetric method relative to control; assay type: functional, cell-based; settings: CHO-K1; how it was run: as §2
[16] = biological target: T3, Endothelin-1 receptor (Homo sapiens); experiment: Antagonist activity at ETA receptor in human SKNMC cells assessed as inhibition of endothelin-1-mediated Ca2+ mobilization at 10 nM by fluorimetric method relative to control; assay type: functional, cell-based; settings: SK-N-MC
How it was run: as §2, with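 “ETA” for “ETB”, “neuroblastoma SK-N-MC” for “recombinant CHO-k1”, “BQ-123” for “BQ-788”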

[17] = Cytotoxicity against CHOK1 cells assessed as decrease in cell viability after 24 hrs by MTT assay; assay type: toxicity, cell-based, Cricetulus griseus; settings: Chinese hamster, CHO-K1 cells
How it was run: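 CHO-k1 cells grown in phenol-red-free DMEM/F-12 with 10% FBS, seeded at 20,000 cells/well and allowed to attach overnight. Exposure was 24 h to 0.1–200 μM, with DMSO as vehicle control. MTT at 1 mg/mL for 3 h at 37 °C, formazan dissolved in DMSO, absorbance read at 570 nm. Data given as % OD of vehicle control; IC50 taken from dose–response curve fits.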

[18] = biological target: T3, Endothelin-1 receptor (Homo sapiens); experiment: Antagonist activity at ETA receptor in human SKNMC cells assessed as inhibition of endothelin-1-mediated Ca2+ mobilization at 100 nM by fluorimetric method relative to control; assay type: functional, cell-based; settings: SK-N-MC
How it was run: as §2, with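 “ETA” for “ETB”, “neuroblastoma SK-N-MC” for “recombinant CHO-k1”, “BQ-123” for “BQ-788”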

[19] = biological target: T2, Endothelin receptor type B (Homo sapiens); experiment: Agonist activity at human recombinant ETB receptor expressed in CHOK1 cells assessed as induction of Ca2+ mobilization at 100 nM by fluorimetric method relative to control; assay type: functional, cell-based; settings: CHO-K1; how it was run: as §2
[20] = Drug metabolism in human liver microsomes assessed as formation of 4-(1,1,1,3,3,3-hexafluoro-2-hydroxypropan-2-yl)-N-(6-(2-hydroxyethoxy)-5-(2-hydroxyphenoxy)-2,2'-bipyrimidin-4-yl)benzenesulfonamide at 5 uM in presence of NADPH after 30 mins by LC-MS/MS analysis; assay type: ADME; settings: 0.5 h; how it was run: as §1
Cytochrome P450 3A4 [21] = biological target: T1, Cytochrome P450 3A4; experiment: Drug metabolism assessed as human recombinant CYP3A4-mediated metabolite formation by measuring parent compound remaining at 5 uM in presence of NADPH after 30 mins by LC-MS/MS analysis; assay type: ADME; settings: recombinant enzyme, 0.5 h; how it was run: as §1
[22] = Metabolic stability in human liver microsomes assessed as parent compound remaining at 5 uM in presence of NADPH after 30 mins by LC-MS/MS analysis; assay type: ADME; settings: read-out: Stability
How it was run: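 Pooled human liver microsomes in 100 mM potassium phosphate, pH 7.4, with test compound at 5 μM final. Reaction started with 1 mM NADPH (final) and run at 37 °C in a shaking water bath for 0, 15 and 30 min. Stopped with an equal volume of ice-cold acetonitrile containing 0.6 μM labetalol as internal standard. Protein was spun out and the supernatant analysed by LC-MS/MS. Blank had no compound.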

Retention_time [1]: 5.52 min
SMILES: CCOc1nc(-c2ncccn2)nc(NS(=O)(=O)c2ccc(C(C)(C)C)cc2)c1Oc1ccccc1O

Drug metabolism [2]: Metabolite_Detected
Retention_time [1]: 4.73 min
Drug metabolism (Cytochrome P450 3A4 [3]): Metabolite_Detected
SMILES: CC(C)(C)c1ccc(S(=O)(=O)Nc2nc(-c3ncccn3)nc(OCCO)c2Oc2ccccc2O)cc1

Retention_time [1]: 5.14 min
Drug metabolism [4]: Metabolite_Detected
Drug metabolism (Cytochrome P450 3A4 [5]): Metabolite_Detected
SMILES: COC(c1ccc(S(=O)(=O)Nc2nc(-c3ncccn3)nc(OCCO)c2Oc2ccccc2O)cc1)(C(F)(F)F)C(F)(F)F

inhibition [6]: 12%
Activity [7]: -1%
inhibition [8]: 11%
Drug metabolism (Cytochrome P450 3A4 [9]): Metabolite_Detected
inhibition [10]: -9%
Stability (Cytochrome P450 2C9): 100%
Activity [11]: 0%
Activity [12]: -1%
Stability (Cytochrome P450 2D6): > 99%
Retention_time [1]: 4.72 min
Activity [13]: 0%
Activity [14]: 0%
inhibition [15]: 14%
inhibition [16]: -5%
Drug metabolism [4]: Metabolite_Detected
inhibition [18]: -7%
Activity [19]: -1%
Drug metabolism [20]: Metabolite_Detected
Stability (Cytochrome P450 3A4 [21]): 72.8%
Drug metabolism (Cytochrome P450 3A4 [5]): Metabolite_Detected
remaining at 0.5 h, 5 µM [22]: 90.1%
SMILES: COc1ccccc1Oc1c(NS(=O)(=O)c2ccc(C(O)(C(F)(F)F)C(F)(F)F)cc2)nc(-c2ncccn2)nc1OCCO
IC50 at 24 h [17]: > 200 µM
